Test results from article PMC10373183 (ACS Omega, 2023).
Entries after “also recorded” stand apart in the source; their conditions may differ.

Experiments:
U937 cells = assay: CellTiter-Glo Luminescent cell viability assay; assay type: cell-based, human; conditions: for inhibition at 25 µM / inhibition at 50 µM / inhibition at 100 µM / inhibition at 200 µM / GI50: Homo sapiens; for inhibition at 25 µM / inhibition at 50 µM / inhibition at 100 µM / inhibition at 200 µM: U-937, 72 h, read-out: percent inhibition at various concentrations of compounds (CellTiter-Glo, antiproliferative); for GI50: U-937, read-out: antiproliferative (U937) GI50; for antiproliferative activity (in words) / percent inhibition at various concentrations of compounds (CellTiter-Glo, antiproliferative): U937 cells; for antiproliferative activity (in words): CellTiter-Glo, four concentrations; for percent inhibition at various concentrations of compounds (CellTiter-Glo, antiproliferative): 72 h, Mitomycin C = 100%, DMSO = 0%
In short: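 U937 cells incubated 72 h with test compound at four concentrations; CellTiter-Glo reagent added at equal volume, shaken 2 min to lyse, then held 10 min at room temperature before luminescence read. Viability = RLU test × 100/RLU control, converted to percent inhibition. GI50 fitted from percent inhibition. Mitomycin C positive control; DMSO diluent as negative control.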

[1] = LDH release cytotoxicity assay; assay type: cell-based; conditions: human, U937 cells
In short: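 U937 cells plated and exposed to test compound at several concentrations for 4 h at 37 °C, with Triton X-100 as positive cytotoxicity control. Plates spun 1000 RPM for 5 min. Supernatants mixed with LDH detection reagent for 10 min in the dark at room temperature, then read at OD 490 nm. LC50 fitted from percent activity.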

Row | Molecule | inhibition at 25 µM (U937 cells) | inhibition at 50 µM (U937 cells) | inhibition at 100 µM (U937 cells) | inhibition at 200 µM (U937 cells) | GI50 (U937 cells) | antiproliferative activity (in words) (U937 cells) | inhibition at 4 h, 12.5 µM [1] | inhibition at 4 h, 25 µM [1] | inhibition at 4 h, 50 µM [1] | inhibition at 4 h, 100 µM [1] | percent inhibition at various concentrations of compounds (CellTiter-Glo, antiproliferative) (U937 cells; 25 μM compound) | percent inhibition at various concentrations of compounds (CellTiter-Glo, antiproliferative) (U937 cells; 50 μM compound) | percent inhibition at various concentrations of compounds (CellTiter-Glo, antiproliferative) (U937 cells; 100 μM compound) | percent inhibition at various concentrations of compounds (CellTiter-Glo, antiproliferative) (U937 cells; 200 μM compound)
1 | Cc1n[nH]c(C)c1S(=O)(=O)NCCC1=CCCCC1 [MR-S1-1, N-(2-(Cyclohex-1-en-1-yl)ethyl)-3,5-dimethyl-1H-pyrazole-4-sulfonamide] | 18.6% | 34.5% | 54.2% | 64.2% | 1.7 µM | moderate anti-proliferative activity | -0.9% | -2.2% | -0.4% | -1.8% |  |  |  | 
2 | Cc1nn(C)c(C)c1S(=O)(=O)NCCC1=CCCCC1 [MR-S1-2, N-(2-(Cyclohex-1-en-1-yl)ethyl)-1,3,5-trimethyl-1H-pyrazole-4-sulfonamide] | 24.8% | 29.3% | 42.2% | 58% | > 200 µM |  | -1.3% | -3.6% | -3.1% | -5.3% |  |  |  | 
3 | Cc1n[nH]c(C)c1S(=O)(=O)NCCc1ccccc1 [MR-S1-3, 3,5-Dimethyl-N-phenethyl-1H-pyrazole-4-sulfonamide] | 12.7% | 24.5% | 31.8% | 74.8% | 16 µM | moderate anti-proliferative activity | -0.9% | -2.4% | -1.3% | -1.3% |  |  |  | 
4 | Cc1nn(C)c(C)c1S(=O)(=O)NCCc1ccccc1 [MR-S1-4, 1,3,5-Trimethyl-N-phenethyl-1H-pyrazole-4-sulfonamide] | 33% | 19.2% | 37.8% | 23.2% | > 200 µM | impotent; also recorded: less anti-proliferative activity | -2.9% | -2.2% | -0.9% | -1.8% |  |  |  | 
5 | Cc1n[nH]c(C)c1S(=O)(=O)NCCc1ccc(Cl)cc1 [MR-S1-5, N-(4-Chlorophenethyl)-3,5-dimethyl-1H-pyrazole-4-sulfonamide] | 48.3% | 44.2% | 61.5% | 78.7% | 16 µM | moderate anti-proliferative activity | -1.8% | -2.2% | -0.2% | -2.7% |  |  |  | 
6 | Cc1nn(C)c(C)c1S(=O)(=O)NCCc1ccc(Cl)cc1 [MR-S1-6, N-(4-Chlorophenethyl)-1,3,5-trimethyl-1H-pyrazole-4-sulfonamide] | 40.5% | 17.9% | 28.4% | 44.2% | > 200 µM |  | 3.3% | -1.3% | -2% | -1.6% |  |  |  | 
7 | Cc1n[nH]c(C)c1S(=O)(=O)NCCc1cccc(Cl)c1 [MR-S1-7, N-(3-Chlorophenethyl)-3,5-dimethyl-1H-pyrazole-4-sulfonamide] | 14.5% | 13.4% | 24.2% | 51.6% | > 200 µM |  | -2% | -2.4% | 0.9% | -3.1% |  |  |  | 
8 | Cc1nn(C)c(C)c1S(=O)(=O)NCCc1cccc(Cl)c1 [MR-S1-8, N-(3-Chlorophenethyl)-1,3,5-trimethyl-1H-pyrazole-4-sulfonamide] | 25.1% | 28.4% | 34.6% | 47.4% | > 200 µM |  | 2.9% | -1.3% | 1.8% | 0.4% |  |  |  | 
9 | COc1ccc(CCNS(=O)(=O)c2c(C)n[nH]c2C)cc1OC [MR-S1-9, N-(3,4-Dimethoxyphenethyl)-3,5-dimethyl-1H-pyrazole-4-sulfonamide] | -0.5% | -26.2% | -21.2% | 2% | > 200 µM | impotent; also recorded: less anti-proliferative activity | -2.7% | 2.7% | 2.4% | -2.4% |  |  |  | 
10 | CCCOc1ccc(CCNS(=O)(=O)c2c(C)n[nH]c2C)cc1OCCC [MR-S1-12, N-(3,4-Dipropoxyphenethyl)-3,5-dimethyl-1H-pyrazole-4-sulfonamide] | 35.9% | 94.9% | 100% | 99.3% | 3.3 µM | good antiproliferative activity; also recorded: potent | -2.2% | 0.7% | -2.7% | -0.9% |  |  |  | 
11 | Cc1n[nH]c(C)c1S(=O)(=O)N[C@H](C)c1cccc2ccccc12 [MR-S1-14, (R)-3,5-Dimethyl-N-(1-(naphthalen-1-yl)ethyl)-1H-pyrazole-4-sulfonamide] | 27.6% | 32.9% | 68.7% | 98.9% | 9.4 µM | good antiproliferative activity; also recorded: most potent | -2.4% | -4% | -0.9% | -3.1% |  |  |  | 
12 | Cc1nn(C)c(C)c1S(=O)(=O)N[C@H](C)c1cccc2ccccc12 [MR-S1-15, (R)-1,3,5-Trimethyl-N-(1-(naphthalen-1-yl)ethyl)-1H-pyrazole-4-sulfonamide] | 19.5% | 65.1% | 88.5% | 101% | 3 µM | good antiproliferative activity; also recorded: most potent | 0% | -1.3% | -1.8% | -2.7% |  |  |  | 
13 | Cc1n[nH]c(C)c1S(=O)(=O)NCCc1c[nH]c2ccccc12 [MR-S1-16, N-(2-(1H-Indol-3-yl)ethyl)-3,5-dimethyl-1H-pyrazole-4-sulfonamide] | 14.5% | 24.1% | 22.5% | 55.9% | > 200 µM |  | 3.8% | -0.9% | -1.6% | -1.8% |  |  |  | 
14 | Cc1nn(C)c(C)c1S(=O)(=O)NCCc1c[nH]c2ccccc12 [MR-S1-17, N-(2-(1H-Indol-3-yl)ethyl)-1,3,5-trimethyl-1H-pyrazole-4-sulfonamide] | 18.6% | 12.9% | 32.2% | 12.9% | > 200 µM | impotent; also recorded: less anti-proliferative activity | -0.9% | -2% | -2% | -1.6% |  |  |  | 
15 | Cc1nn(C)c(C)c1S(=O)(=O)N1CCC(c2nc3ccccc3[nH]2)CC1 [MR-S1-18, 2-(1-((1,3,5-Trimethyl-1H-pyrazol-4-yl)sulfonyl)piperidin-4-yl)-1H-benzo[d]imidazole] | 11.7% | 36.4% | 43.9% | 83.4% | 92.6 µM | good antiproliferative activity | 0.2% | -1.8% | 0.2% | -0.4% |  |  |  | 
16 | CCOCCn1c(C2CCN(S(=O)(=O)c3c(C)n[nH]c3C)CC2)nc2ccccc21 [MR-S1-19, 2-(1-((3,5-Dimethyl-1H-pyrazol-4-yl)sulfonyl)piperidin-4-yl)-1-(2-ethoxyethyl)-1H-benzo[d]imidazole] | -5% | 2.2% | -1.3% | 18% | > 200 µM | impotent; also recorded: less anti-proliferative activity | -4.9% | -1.3% | -1.8% | -4% |  |  |  | 
17 | N-(3,4-Bis(methoxy-d3)phenethyl-d6)-3,5-dimethyl-1H-pyrazole-4-sulfonamide [MR-S1-10] |  |  |  |  |  | less anti-proliferative activity |  |  |  |  | –8.1% | –37.5% | –39.0% | –14.5%
